FXIIa inh 1536: inhibitors of human coagulation factor XIIa. purified FXIIa, Boc-QGR-AMC fluorogenic substrate, 2 h. inhibition, % at 5 µM. 0.3% of 220,000 active. AID 800; in the data active means inhibition above about 40%;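 further: 0% = enzyme with no compound and 100% = blank without enzyme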
Target sequence (P00748 20-372 limits assumed): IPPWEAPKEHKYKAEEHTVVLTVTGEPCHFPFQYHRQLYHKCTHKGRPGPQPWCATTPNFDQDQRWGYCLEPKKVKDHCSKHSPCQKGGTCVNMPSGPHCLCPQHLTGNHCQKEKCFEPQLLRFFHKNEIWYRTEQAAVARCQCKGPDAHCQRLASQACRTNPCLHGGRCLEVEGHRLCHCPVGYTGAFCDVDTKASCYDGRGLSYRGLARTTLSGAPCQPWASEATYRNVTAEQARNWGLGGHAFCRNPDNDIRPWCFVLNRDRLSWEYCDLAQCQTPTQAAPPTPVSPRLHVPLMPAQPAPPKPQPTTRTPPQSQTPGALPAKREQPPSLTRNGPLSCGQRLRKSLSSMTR
Target sequence (P00748 373-615 limits assumed): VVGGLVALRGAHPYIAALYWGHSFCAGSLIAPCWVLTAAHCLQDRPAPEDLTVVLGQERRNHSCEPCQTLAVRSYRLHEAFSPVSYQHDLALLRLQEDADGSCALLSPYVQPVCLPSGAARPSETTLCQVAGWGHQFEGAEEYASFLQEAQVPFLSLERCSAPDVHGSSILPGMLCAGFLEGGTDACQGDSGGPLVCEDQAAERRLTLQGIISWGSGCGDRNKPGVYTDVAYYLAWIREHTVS
Furin inhibitor: inhibitors of human furin; P09958; purified furin, fluorogenic substrate cleavage; inhibition, % at 20 µM or 30 µM; 0.061% of 220,000 active; AID 463115; in the data active means inhibition above about 25%
KLK5 inh: inhibitors of human kallikrein 5 | recombinant hK5, fluorogenic AMC substrate cleavage | 0.59% of 210,000 active | inhibition, % at 5 µM | Q9Y337;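 active means inhibition of 40% or more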;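 further: 0% = enzyme controls without compound and 100% = no-enzyme blanks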
FXIa inh: factor XIa (human) inhibition; 0.14% of 220,000 active; inhibition, % at 5 µM; purified FXIa, Boc-Glu-Ala-Arg-AMC fluorogenic substrate; AID 798; P03951;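 active means inhibition of at least 40%; inactive means inhibition below 40%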;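 further: fluorescence of freed AMC excited at 355 nm; 0% = enzyme without compound and 100% = no enzyme blank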
m-calpain inh: inhibitors of pig calpain II; purified calpain II, fluorogenic peptide substrate, 30 min; inhibition, % at 16 µM; 0.37% of 220,000 active; AID 1236;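 active means inhibition above about 50%, limit read from the data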
thrombin 1536: blocks human thrombin protease activity; inhibition, % at 5 µM; P00734; alpha-thrombin, Boc-VPR-AMC fluorogenic substrate cleavage; 0.26% of 220,000 active;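 active means inhibition at or above 40%; inactive means inhibition below 40%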;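 further: 0% = enzyme with no compound and 100% = wells without enzyme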
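Test system: human alpha-thrombin protein / Dosing: one concentration per compound, 5 µM, with 0.2% DMSO / Medium: pH 7.5 Tris-saline with Tween 20 / Benchmarks: no-compound enzyme wells and no-enzyme blanks / Read-out basis: percent inhibition of thrombin substrate cleavage / Timing: reaction at room temperature / Measured by: fluorescence, ex 355 nm, em 460 nm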
* marks the source's active call; other numbers are inactive results; / = not tested or not shown. The list is not random: actives were taken first. Their share in the collection is about 1.4%.

SMILES	FXIIa inh 1536	Furin inhibitor	KLK5 inh	FXIa inh	m-calpain inh	thrombin 1536
Cc1ccc(CN2CCN(Cc3cnc(C)[nH]3)CC2CCO)cc1 (stereo unspecified)	7	-12	4	3	14	-4
CCc1cccc(CC)c1N(COC)C(=O)Cn1c(CO)nc2ccccc21	43*	-26	4	8	20	-1
COC(=O)/C=C1\SC(=NC(=O)c2cccc(Cl)c2)NC1=O	15	-18	0	-4	-47	5
CCSc1ccc(C(=O)NCC(=O)O)cc1	5	-22	-2	0	-16	-3
CCOc1cc(C(=O)OCC(=O)Nc2ncc(Cl)c(C)c2Cl)ccc1OCC(=O)N1CCOCC1	12	-18	-1	9	2	1
CCOC(=O)C(CCc1nnc(N)s1)C(=O)OCC	-1	-18	-4	0	-14	-9
Cc1cc(C(=O)Nc2sc3c(c2C#N)CCCCC3)cs1	-2	-15	-15	3	-161	-10
Cc1ccc(C(=O)NCCN2CCNC2=O)cc1	47*	-6	44*	24	8	19
CCn1c(C)nc2cc(C(=O)N/N=C(\C)c3ccc(OC)cc3O)ccc21	36	10	30	43*	0	58*
COc1ccc(N2CCN(c3oc(COc4ccc(Cl)cc4Cl)nc3C#N)CC2)cc1	31	-1	11	23	51*	2
O=C(NN1C(=O)c2ccccc2NC1c1ccco1)c1ccc([N+](=O)[O-])cc1 (stereo unspecified)	3	-23	1	3	62*	-1
COc1ccc(S(=O)(=O)N2CCCC2C(=O)Nn2cnnc2)cc1 (stereo unspecified)	43*	-21	-5	22	24	-4
COc1ccc(N2CC(C(=O)Nc3ncccc3C)CC2=O)cc1 (stereo unspecified)	16	-18	63*	12	10	16
C=C(C)CSc1nnc(-c2ccc(OC)cc2)n1N	16	-16	45*	3	6	15
CCOC(=O)C1=C(CC)Nc2ccccc2N=C1NC(=O)CCN1C(=O)C2CCCCC2C1=O (stereo unspecified)	24	-7	54*	32	29	36
C=CCNC(=S)N/N=C/c1ccc(C)cc1C	7	-15	-1	3	38	-3
O=C(Nc1nc2c(s1)CCCC2)c1cccs1	12	-10	-1	1	6	-5
Cc1cc(NC(=O)CSc2nc3ccsc3c(=O)n2CCCC(=O)NCCc2ccccc2)no1	15	-6	-7	4	50*	-5
O=C1CC(c2ccccc2)CC(O)=C1C=NCCN1CCN(C(=S)Nc2cccc(Cl)c2)CC1 (stereo unspecified)	14	-3	44*	0	15	7
O=C(CCN1C(=O)/C(=C/c2ccc3c(c2)OCO3)SC1=S)Nc1ccccc1	-1	-3	5	-9	58*	-3
Cc1cc(C)c(C#N)c(Oc2ccc(O)cc2)n1	21	-1	-7	5	-45	-1
O=C(CSc1ncccn1)n1c2c(c3ccccc31)CCCC2	24	-9	77*	1	17	17
CC(C)(C)NC(=O)C(c1ccco1)N(Cc1ccc(F)cc1)C(=O)c1snc(C(N)=O)c1N (stereo unspecified)	4	-14	-32	-5	-161	-4
Cc1ccc(N=CC2=C(O)CC(C)(C)CC2=O)nc1	26	18	-8	17	-8	-1
O=C(c1ccc(F)cc1)N1CCN(C(=O)c2ccc([N+](=O)[O-])cc2)CC1	15	-26	5	1	-16	-2
SMILES	FXIIa inh 1536	Furin inhibitor	KLK5 inh	FXIa inh	m-calpain inh	thrombin 1536
O=C(CCCN1C(=O)/C(=C/c2ccccc2Cl)SC1=S)NNC(=O)c1ccccc1	9	-15	-12	8	-24	2
O=C1CN=C(Nc2ccccc2Cl)N1c1ccccc1	12	-7	6	-4	0	-2
CCOC(=O)c1c(NC(=O)C2C3CCC(O3)C2C(=O)O)sc2c1CCCC2 (stereo unspecified)	7	-19	3	-1	-22	-7
O=C(COC(=O)c1ccc(S(=O)(=O)N2CCc3ccccc3C2)cc1)NC1CCS(=O)(=O)C1 (stereo unspecified)	1	-19	-8	-3	9	-7
CCS(=O)(=O)c1ccc(N)cc1	6	-7	2	-2	1	-10
Cc1nn(CC(=O)c2ccc(Cl)s2)c(C)c1[N+](=O)[O-]	28	-13	24	43*	12	12
CCCCc1ccc(NC(=O)C2CCCO2)cc1 (stereo unspecified)	9	-16	0	-9	53*	1
COc1ccc(-c2nnc(SCC(N)=O)n2N)cc1	10	-14	-6	0	-22	5
Cc1cc(C)c(NC(=O)c2ccoc2C)c(C)c1	19	-8	61*	5	-4	12
Cc1cccc2cc(C(c3nnnn3CC3CCCO3)N3CCc4ccccc4C3)c(=O)[nH]c12 (stereo unspecified)	23	-20	43*	6	-22	15
O=C(NC1CCCc2ccccc21)C1CCN(S(=O)(=O)c2ccccc2F)CC1 (stereo unspecified)	88*	2	28	6	22	29
CC(=O)Nc1ccc(NC(=O)Cc2ccc(S(=O)(=O)N3CCCCC3)s2)cc1	12	-16	-10	10	77*	1
CC(C)COc1cccc(C(=O)NC(=S)Nc2cccc(NC(=O)c3ccccc3Cl)c2)c1	22	-23	42*	15	29	18
COc1ccccc1N1CCN(C(=O)CNC(=O)c2cn(-c3ccccc3OC)c(=O)c3ccccc23)CC1	9	-33	2	-1	-50	101*
CSc1ccc(NC(=O)Nc2ccc(C(=O)NCC(=O)O)cc2)cc1	2	1	64*	-2	17	-8
O=C(c1cc(Cl)nc2ccccc12)N1CCc2ccccc2C1	30	-11	26	42*	22	3
CN1CCN(C(CNS(=O)(=O)c2ccc(F)cc2)c2cccnc2)CC1 (stereo unspecified)	1	-15	2	-3	0	-2
O=C(CSc1nnc(-c2ccccc2Br)o1)N1CCc2ccccc2C1	16	-21	-6	8	10	2
Cc1ccc(Cn2cc(/C=N/NC(=O)Cc3nnc(NC(=O)c4ccc(C)cc4)s3)c3ccccc32)cc1	40*	-5	10	28	44	31
O=C(O)CC(=O)Nc1ccccc1C(=O)O	68*	-27	5	15	-40	1
O=C(N/N=C\c1cccc([N+](=O)[O-])c1O)C1COc2ccccc2O1 (stereo unspecified)	0	-10	55*	5	24	16
NS(=O)(=O)c1ccc(NNC(=O)c2sccc2Cl)cc1	41*	-4	29	22	-2	30
Cc1ccc(C)c(S(=O)(=O)N2CCCOC2CNC(=O)C(=O)NCc2cccnc2)c1 (stereo unspecified)	34	-8	43*	-8	2	13
O=C(NCCN=C1NS(=O)(=O)c2ccccc21)c1ccncc1	18	-3	-11	6	-28	2
COc1ccc(CN2CCN(C(=O)C3CCC(CNS(=O)(=O)c4ccccc4)CC3)CC2)c(OC)c1OC (stereo unspecified)	101*	-21	21	28	15	26
O=C(NCc1ccc(F)cc1)c1cc2n(n1)C(C(F)(F)F)CC(C1CC1)N2 (stereo unspecified)	8	-20	-7	4	66*	3
N#Cc1c[nH]n2c(=O)c3c(nc12)CCC3	2	-29	-5	-4	-22	-4
